In all, about 310,000 compounds went through this assay and about 1,500 (0.48%) were called active.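 Rule for the calls: active = B-score above 5 SD of library B-scores, and initial fluorescence ratio not above library mean plus 5 SD; inactive = the rest.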 The list comes from a sample in which actives are over-represented; it also holds similar structures and randomly drawn compounds.
Target: Short transient receptor potential channel 4 (Mus musculus) (UniProt Q9QUQ5)
Experiment: activators of mouse TRPC4 channel, primary screen, Fluo4 calcium, HEK293 TRPC4beta/mu-opioid cells (AID 2237);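 for B-score: positive B-score marks a calcium rise read as TRPC4 activation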
Settings: Fluo4 calcium fluorescence, at 10 µM; hits give high values
How it was run: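 system = HEK293 cells stably co-expressing mouse TRPC4beta and mu-opioid receptor | schedule = Fluo4 dye loading 45 min at room temperature, 110 s recording | measure = B-scored integrated calcium fluorescence ratio | signal = Fluo4 calcium-sensitive dye fluorescence, kinetic, 1 Hz baseline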

Short transient receptor potential channel 4 (Mus musculus), sequence (Q9QUQ5 whole entry, looked up): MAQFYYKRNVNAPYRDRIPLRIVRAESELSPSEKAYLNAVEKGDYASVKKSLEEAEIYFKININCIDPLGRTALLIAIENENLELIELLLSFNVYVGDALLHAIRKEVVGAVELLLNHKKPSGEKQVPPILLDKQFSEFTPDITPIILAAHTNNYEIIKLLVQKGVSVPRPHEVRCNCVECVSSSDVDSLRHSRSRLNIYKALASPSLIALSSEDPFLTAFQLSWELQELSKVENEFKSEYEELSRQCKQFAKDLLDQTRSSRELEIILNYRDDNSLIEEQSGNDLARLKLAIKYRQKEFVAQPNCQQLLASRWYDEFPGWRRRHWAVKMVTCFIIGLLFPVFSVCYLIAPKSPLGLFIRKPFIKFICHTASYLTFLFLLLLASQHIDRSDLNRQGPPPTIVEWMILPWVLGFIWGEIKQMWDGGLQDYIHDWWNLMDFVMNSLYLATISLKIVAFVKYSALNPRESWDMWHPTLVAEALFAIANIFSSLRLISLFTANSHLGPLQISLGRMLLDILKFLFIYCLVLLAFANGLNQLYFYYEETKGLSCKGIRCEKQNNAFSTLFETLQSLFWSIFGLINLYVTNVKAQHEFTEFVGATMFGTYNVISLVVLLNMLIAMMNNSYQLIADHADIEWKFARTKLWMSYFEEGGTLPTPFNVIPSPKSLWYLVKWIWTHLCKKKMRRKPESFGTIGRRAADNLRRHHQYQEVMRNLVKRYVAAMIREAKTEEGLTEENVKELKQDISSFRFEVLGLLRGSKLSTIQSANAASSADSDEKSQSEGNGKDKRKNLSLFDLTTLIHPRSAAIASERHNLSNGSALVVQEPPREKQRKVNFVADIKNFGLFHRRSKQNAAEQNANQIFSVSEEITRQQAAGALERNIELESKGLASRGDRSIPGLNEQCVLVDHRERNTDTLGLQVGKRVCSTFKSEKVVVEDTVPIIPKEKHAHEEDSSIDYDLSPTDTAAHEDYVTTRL

SMILES | B-score
CCCn1c(C2CCCN2c2nc(-c3ccc(OC)cc3)cs2)nc2ccccc21 (centres undefined) | 70 (active)
CC(C)Sc1ncnc2c1cnn2-c1ccccc1 | inactive
CCOC(=O)c1ccccc1NC(=O)c1c(N)n(C)c(=O)[nH]c1=O | inactive
COc1cccc(NC(=O)CN2CCN(CC(=O)Nc3ccccc3Cl)CC2)c1 | inactive
COc1ccc(CCN2C(=O)C(C)=C(C)C2=O)cc1OC | inactive
CCOC(=O)c1cc(C#N)c(N2CCCCC2)nc1-c1ccccc1 | inactive
CCOc1ccccc1C1CC(c2ccc(Cl)cc2)Nc2nc(N)nn21 (centres undefined) | 116 (active)
C=CCc1ccc(OCCOc2cccc(/C=N/n3cnnc3)c2)c(OC)c1 | inactive
OCCNCCCCOc1ccccc1F | inactive
Cc1onc(-c2ccccc2)c1C(=O)Nc1ccccc1C#N | inactive
CN1CCN(NC(=O)Nc2ccc(Br)cc2)CC1 | inactive
CC(C)C(=O)Nc1cccc(NC(=S)NC(=O)C(c2ccccc2)c2ccccc2)c1 | inactive
CCOC(=O)C1(CC2CCCCO2)CCN(Cc2nc(-c3cccs3)oc2C)CC1 (centres undefined) | 73 (active)
CCCCC(=O)NNC(=S)NC(=O)C(c1ccccc1)c1ccccc1 | 152 (active)
O=c1[nH]c(CN2CCN(S(=O)(=O)c3ccc4c(c3)OCCO4)CC2)nc2sc3c(c12)CCCC3 | inactive
CC(C)(C)[C@H]1C=C(C(=O)NCc2ccccc2)O[C@@H](OCc2ccc(CO)cc2)C1 | 136 (active)
COc1cc(OC)c(-n2c(C)cc(C=O)c2C)cc1Cl | inactive
CC(C)N(Cc1nnc(-c2ccc(Cl)cc2)o1)C(=O)C1=COCCO1 | inactive
COc1ccc(N2CCN(C(=O)c3cccs3)CC2)cc1 | inactive
COc1cccc2c1CCC(NC(C)=O)C2=O (centres undefined) | inactive
OCCNCc1cccc(OCc2ccccc2Cl)c1 | inactive
CNC(=O)COC(=O)c1cc(-c2ccc(OC)cc2)nc2ccccc12 | inactive
COC(=O)C1CCCCN1C(=O)c1ccc(OC2CCN(C(C)=O)CC2)c(OC)c1 (centres undefined) | inactive
COc1ccc2nc(/N=C(\N)NC(=O)Nc3ccccc3)nc(C)c2c1 | inactive
O=C(NCCc1ccccn1)c1cccnc1Oc1ccc(Cl)cc1 | inactive
COc1ccc(C(=O)NC(=S)NC2CCCCC2)cc1 | inactive

SMILES | B-score
COc1ccc(/C=N/N(C)C2=NS(=O)(=O)c3ccccc32)cc1OC | inactive
COc1ccc(C(=O)C2CCCN(Cc3cccn3-c3ccccn3)C2)c(C)c1 (centres undefined) | inactive
OC(CNCc1ccc2c(c1)OCO2)COc1ccccc1 (centres undefined) | inactive
Cc1cc(C)cc(OCC(=O)NC(C)c2ccccc2)c1 (centres undefined) | inactive
CN(CCO)S(=O)(=O)c1ccc2c(c1)C(=O)c1cc(S(=O)(=O)N(C)CCO)ccc1-2 | inactive
COc1cc(OC)cc(C(=O)N[C@H](C(=O)OCC(=O)NC(C)c2ccccc2)C(C)C)c1 (some centres undefined) | 64 (active)
C=CCN(C(=O)c1cc(C)cc(C)c1)C1(C(=O)Nc2ccccc2)CCN(C(C)C)CC1 | inactive
CCOc1c2ccc(C(=O)NC3CCCc4ccccc43)cc2nn1CC (centres undefined) | inactive
Cc1ccc(C(=O)NC23CC4CC(CC(C4)C2)C3)c(Cl)c1 | inactive
CC(C[N+](C)(C)C)OC(N)=O (centres undefined) | inactive
Cc1cc(C)c2nc(N3CCC(C(=O)NCCN4CCOCC4)CC3)sc2c1 | inactive
CCOc1ccccc1-c1nc(CN2CCC(C(=O)N3CCOCC3)CC2)c(C)o1 | inactive
COc1cc(CO)ccc1OCC(=O)Nc1cccc2ccccc12 | inactive
CC(O)CN(Cc1ccc(Cl)cc1)CC(C)O (centres undefined) | inactive
COc1ccc(CN2CCCC(C(=O)c3ccc(Cl)cc3)C2)cc1Cn1cncn1 (centres undefined) | 48 (active)
O=C(NCc1cccnc1)c1cnc2ccccc2n1 | inactive
CC(C)N(Cc1ccccc1)C(=O)COC(=O)c1cnccn1 | inactive
O=C(NCCN1C(=O)S/C(=C\c2cccnc2)C1=O)c1ccc(S(=O)(=O)N2CCCC2)cc1 | inactive
CCOC(=O)c1cc(C)nc(S(C)(=O)=O)c1C#N | inactive
COCCN1C2=C(COC(C)(C)C2)C(=S)NC1c1ccccc1 (centres undefined) | 76 (active)
CCCC(C(=O)NC1CCCC1)N(C(=O)Cn1nnc(-c2ccc(C)o2)n1)c1cccc(O)c1 (centres undefined) | inactive
CCc1ccc(-c2nn(-c3ccccc3)cc2CSC(=N)N)cc1 | 260 (active)
Clc1ccc(COn2c(-c3ccc(Cl)cc3Cl)nc3ncccc32)cc1 | 80 (active)
N#CC1(NC(=O)COC(=O)CCN=C2NS(=O)(=O)c3ccccc32)CCCCC1 | inactive
COc1ccc(C)cc1NC(=O)Nc1ccccc1SC | inactive
CCC(C)(C)NC(=O)C(c1ccc(O)cc1)N(Cc1ccco1)C(=O)CCC(=O)Nc1ccccn1 (centres undefined) | inactive

SMILES | B-score
COc1cccc(CN2CCNC(=O)C2CC(=O)N(C)CCc2ccccn2)c1 (centres undefined) | 132 (active)
CCOCCCNC(=O)C(=O)NCCCOCC | inactive
COCCCNC(=O)CNC(=O)c1nn(-c2ccc(OC)cc2)c(=O)c2ccccc12 | inactive
CCc1ccc(C(CNc2nc(C(F)(F)F)nc3ccccc23)N(C)C)cc1 (centres undefined) | 51 (active)
CC(C)(C)S(=O)(=O)c1ccccc1-c1noc(-c2ccccc2)c1C(N)=O | inactive
CCOc1ccc(N(CC(=O)NCCOc2ccccc2OC)S(=O)(=O)c2ccccc2)cc1 | inactive
CCSc1nc(O)c(C(c2cccc(OC)c2)c2c(O)nc(SCC)[nH]c2=O)c(=O)[nH]1 | inactive
COc1cc(OC)c(-n2cc(-c3ccc(Cl)cc3)[nH]c2=O)cc1Cl | 63 (active)
CC(C)Oc1ccc(CCC(=O)NNC(=S)NCc2ccccc2)cc1 | 123 (active)
COc1cccc(CNC(=O)CCC2CCCN(Cc3ccc(OC(F)F)cc3)C2)c1 (centres undefined) | inactive
CN(C)CCNC(=O)Cc1ccc([N+](=O)[O-])cc1 | inactive
O=C(NNC(=S)NCc1ccco1)C(c1ccccc1)c1ccccc1 | inactive
CC(C)Oc1c(Br)cc(Br)cc1/C=N/NC(N)=S | inactive
O=C(NCc1ccccc1)C1=C[C@@H](c2ccc(C(F)(F)F)cc2)C[C@@H](OCc2ccc(CO)cc2)O1 | inactive
CN(CCc1ccccn1)C(=O)c1ccc(OC2CCN(CCc3ccccc3)CC2)cc1 | inactive
C=C(C)CSc1nnc(-c2ccc(C)cc2)n1N | inactive
CCNS(=O)(=O)c1ccc(CCC(=O)N2CCN(c3ccc(OC)cc3)CC2)cc1 | inactive
COc1ccc(C(=O)NC2CCN(C(=S)NCCc3ccccc3)CC2)cc1 | inactive
CCOC(=O)c1ccc(NC(=O)c2c(NCc3ccccc3)[nH]c(=O)[nH]c2=O)cc1 | inactive
O=C(CNC(=O)COc1ccccc1)NCCc1ccccn1 | inactive
O=S(=O)(NCCc1ccncc1)c1ccccc1 | inactive
O=C(NCc1ccccc1)C1=C[C@@H](c2ccccc2)C[C@@H](OCCCCO)O1 | inactive
CC(c1cccnc1)N(CCN(C)C)C(=O)Nc1ccc(Cl)c(Cl)c1 (centres undefined) | 62 (active)
c1ccc(C[C@H]2CNCCN2CCC23CC4CC(CC(C4)C2)C3)cc1 | inactive
COc1cccc(/C=N/NC(=O)C(=O)N2CCCC2)c1 | inactive
CCCc1ccc(OCCNC(=O)c2ccco2)cc1 | inactive

SMILES | B-score
CCOc1ccc(CC(=O)NC2CCN(Cc3ccccc3)CC2)cc1 | inactive
COc1ccc(-c2nc(CS(=O)(=O)CC(=O)NCc3cccc(Br)c3)c(C)o2)cc1 | inactive
COc1cc(CN2CCCC(C(=O)c3ccc(SC)cc3)C2)cc(Cl)c1O (centres undefined) | inactive
O=C1CCCc2c1nc(-c1cccc(Cl)c1)n2O | inactive
CC1CCN(CC(=O)Nc2nccs2)CC1 | inactive
CCC(=O)Nc1nnc(S(=O)(=O)N(CC(C)C)c2ccccc2)s1 | inactive
O=C(NCc1ccccc1)C1=C[C@@H](C2CCCCC2)C[C@@H](OCc2ccc(CO)cc2)O1 | 151 (active)
CCN(CC)CCN(C(=O)c1cc(Cl)sc1Cl)c1nc2cc3c(cc2s1)OCO3 | inactive
CN(CC(=O)Nc1ccccc1Cl)C(=O)COc1cccc2c1OC(C)(C)C2 | inactive
CCN(CC)c1ccc2cc(C(N)=O)/c(=N\NC(=O)c3ccncc3)oc2c1 | 79 (active)
O=C(Nc1ccc(F)c(Cl)c1)C1CCN(S(=O)(=O)c2cccnc2)CC1 | inactive
Cc1onc(-c2c(Cl)cccc2Cl)c1C(=O)NNC(=O)c1c(-c2c(Cl)cccc2Cl)noc1C | inactive
CC(=O)c1ccc(N2CCN(CC(O)c3ccccc3)CC2)cc1 (centres undefined) | 63 (active)
CC(NC(=S)Nc1ccccc1)C(c1cccs1)N1CCOCC1 (centres undefined) | inactive
CC(Oc1ccc2ccccc2c1)C(=O)NNC(=S)NC(=O)c1ccco1 (centres undefined) | 65 (active)
Cc1ccc(S(=O)(=O)NCC(=O)N(CC(=O)NCC2CCCO2)c2cccc(F)c2)cc1 (centres undefined) | inactive
COC(=O)N/N=C/c1c[n+]([O-])c2ccccc2[n+]1[O-] | inactive
CN(Cc1ccco1)S(=O)(=O)c1nnc(NC(=O)c2ccccc2)s1 | inactive
CN(C)CCN(C(=O)C1CCCCC1)c1nc2cc3c(cc2s1)OCO3 | 66 (active)
CC1=C/C(=N\OS(=O)(=O)c2ccccc2)C=CC1=O | inactive
Cc1ccc(S(=O)(=O)N2CCC(N3CCCCCC3)CC2)cc1 | inactive
S=C(Nc1ccc(Br)cc1Cl)NC1CCN(Cc2ccccc2)CC1 | 57 (active)
COc1ccc(CN2CCNC(=O)C2CC(=O)N(C)Cc2ccccn2)cc1OC (centres undefined) | inactive
COc1ccc(C(=O)NNC(=S)NC(=O)c2ccccc2[N+](=O)[O-])cc1 | inactive
O=C(NCc1ccccc1)C1=C[C@H](C2CC2)C[C@H](OCc2ccc(CO)cc2)O1 | inactive
N[C@@H](Cc1ccccc1)C(=O)N1CCC(C(=O)NCC(=O)Nc2ccc(F)cc2)CC1 | inactive

Source: PubChem BioAssay AID2237 (Johns Hopkins Ion Channel Center, 2010)
